The term inhibition denotes the change of the read-out against control, counted positive when it falls. By MIC is commonly meant the lowest concentration that inhibits growth of the organism. By pIC50 is commonly meant the IC50 on a negative log10 scale, so that one unit is a factor of ten.

Structures are written as SMILES. pIC50: −log10 of the molar value. In brackets after ≈: the same amount, converted by molar mass.

The record followed here is ChEMBL document CHEMBL3608306, “Design, synthesis and evaluation of new GEQ derivatives as inhibitors of InhA enzyme and Mycobacterium tuberculosis growth” (Eur J Med Chem, 2015).

Assay [1] deals with Mycobacterium tuberculosis. The experiment in a line: Inhibition of Mycobacterium tuberculosis His6-tagged InhA expressed in Escherichia coli BL21 using 2-trans-dodecenoyl-CoA as substrate assessed as conversion of NADH to NAD+ at 10 uM relative to control. A digest of the protocol:
(§1)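 Triplicate NADH-dependent reduction of the substrate analogue 2-trans-dodecenoyl-CoA by InhA, with NADH oxidation to NAD+ followed as the fall in absorbance at 340 nm. Percent inhibition was screened at 50 µM, or at 10 µM where solubility limited. IC50 came from 4-parameter curve fits of at least six concentrations.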

For assay [2], the system named is Mycobacterium tuberculosis. The assay can be described thus: Inhibition of Mycobacterium tuberculosis His6-tagged InhA expressed in Escherichia coli BL21 using 2-trans-dodecenoyl-CoA as substrate assessed as conversion of NADH to NAD+ at 50 uM relative to control. A digest of the protocol:
as §1

Assay [3] concerns Mycobacterium tuberculosis. The experiment in a line: Antimycobacterial activity against Mycobacterium tuberculosis H37Rv after 21 days by microbroth dilution method. Format: functional.
Assay [4] in a line: Inhibition of Mycobacterium tuberculosis His6-tagged InhA expressed in Escherichia coli BL21 using 2-trans-dodecenoyl-CoA as substrate assessed as conversion of NADH to NAD+. The method, boiled down:
as §1

For assay [5], the system named is Mycobacterium tuberculosis. The assay can be described thus: Antimycobacterial activity against Mycobacterium tuberculosis by Alamar blue assay. The class given is functional.
For assay [6], the system named is Mycobacterium tuberculosis. The experiment in a line: Ratio of MIC for Mycobacterium tuberculosis H37Rv in absence of CCCP to MIC for Mycobacterium tuberculosis H37Rv in presence of CCCP. The class given is functional.
For assay [7], the system named is Mycobacterium tuberculosis. The assay can be described thus: Ratio of MIC for Mycobacterium tuberculosis H37Rv in absence of verapamil to MIC for Mycobacterium tuberculosis H37Rv in presence of verapamil. Format: functional.
For assay [8], the system named is Mycobacterium tuberculosis. The assay can be described thus: Antimycobacterial activity against Mycobacterium tuberculosis H37Rv after 21 days by microbroth dilution method in presence of 7.5 ug/ml efflux pump inhibitor CCCP. As to conditions: 504 h. The class given is functional. (In general: Dilution methods test growth across graded concentrations, often in twofold steps.)

Assay [9] deals with Mycobacterium tuberculosis. The experiment in a line: Antimycobacterial activity against Mycobacterium tuberculosis H37Rv after 21 days by microbroth dilution method in presence of 40 ug/ml efflux pump inhibitor verapamil. The class given is functional. Conditions: 504 h.
Assay [10] has as its system Mycobacterium tuberculosis. The experiment in a line: Antimycobacterial activity against Mycobacterium tuberculosis H37Rv after 21 days by microbroth dilution method in presence of 3 ug/ml efflux pump inhibitor reserpine. The class given is functional. As to conditions: 504 h.
Assay [11] has as its system Mycobacterium tuberculosis. The assay can be described thus: Antimycobacterial activity against Mycobacterium tuberculosis by CFU counting method. Format: functional.
For assay [12], the system named is Mycobacterium tuberculosis. The assay can be described thus: Ratio of MIC for Mycobacterium tuberculosis H37Rv in absence of reserpine to MIC for Mycobacterium tuberculosis H37Rv in presence of reserpine. The class given is functional.
In assay [13] the test system is Mycobacterium tuberculosis. The experiment in a line: Inhibition of Mycobacterium tuberculosis His6-tagged InhA expressed in Escherichia coli BL21 using 2-trans-dodecenoyl-CoA as substrate assessed as conversion of NADH to NAD+ at 250 nM relative to control. A digest of the protocol: (§2)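 Chirally separated enantiomers were tested for InhA inhibition at 5 µM or 250 nM, run in triplicate. The assay used 2-trans-dodecenoyl-CoA substrate and NADH, read as the decrease in absorbance at 340 nm from NADH oxidation to NAD+. IC50 came from 4-parameter fits of at least six points.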

Assay [14] concerns Mycobacterium tuberculosis. The experiment in a line: Inhibition of Mycobacterium tuberculosis His6-tagged InhA expressed in Escherichia coli BL21 using 2-trans-dodecenoyl-CoA as substrate assessed as conversion of NADH to NAD+ at 5 uM relative to control. The method, boiled down: as §2
Setting [15] is: Mycobacterium tuberculosis, H37Rv, 504 h, read-out: MIC.

Turning to `O=C(Nc1ccccc1)N1CCN(C2c3ccccc3-c3ccccc32)CC1`, the inhibition was determined as 79% in [1] and 84% in assay [2]. In [3] (setting [15]), the MIC is greater than 27.1 µM. Further, the pIC50 in assay [4] was 5.93.
On to `O=C(c1ccc2[nH]ccc2c1)N1CCN(C2c3ccccc3-c3ccccc32)CC1`, for which the minimal inhibitory concentration (MIC) in assay [5] was greater than 125 µM; in assay [8], less than 12.7 µM; in assay [3] (setting [15]) it was 50.1 µM (≈ 19.7 µg/mL); in assay [9], less than 12.7 µM; in [10], 25.4 µM; in assay [11] it was greater than 125 µM. Besides, the inhibition was 81% in [1] and 87% in assay [2]. In addition, the Ratio in assay [6] and in assay [7] was greater than 4 in each case. Also, in [4], the pIC50 is 6.07.
Consider `O=C(c1ccccc1)N1CCN(C2c3ccccc3-c3ccccc32)CC1`, for which the inhibition in assay [1] and in assay [2] was 94% throughout. The Ratio in assay [6] is reported as greater than 5. The minimal inhibitory concentration (MIC) was less than 3.5 µM in assay [8], 14.1 µM (≈ 5 µg/mL) in [3] (setting [15]), 56.5 µM in assay [9] and 56.5 µM in assay [10]. The pIC50 in assay [4] was 6.31.
As to `O=S(=O)(c1ccccc1)N1CCN(C2c3ccccc3-c3ccccc32)CC1`, the inhibition in [2] amounted to 12%. Also, the MIC in [3] (setting [15]) was greater than 25.6 µM.
The matching figures for `c1ccc2c(c1)-c1ccccc1C2N1CCNCC1`: 7% and greater than 39.9 µM.
Take `CCCCC(=O)N1CCN(C2c3ccccc3-c3ccccc32)CC1`: the values for the inhibition in [1] and in assay [2] were 45% and 75%, respectively. Besides, the MIC in [3] (setting [15]) amounted to 29.9 µM (≈ 10 µg/mL).
With `CCCCCCCCC(=O)N1CCN(C2c3ccccc3-c3ccccc32)CC1`, the inhibition in [1] worked out at 22%; in assay [2] it was 47%. The MIC in assay [3] (setting [15]) stood at 12.8 µM (≈ 5 µg/mL).
In the case of `S=C(c1ccccc1)N1CCN(C2c3ccccc3-c3ccccc32)CC1`, the inhibition in [2] is 31%. Further, the minimum inhibitory concentration (MIC) in [3] (setting [15]) amounted to 13.5 µM (≈ 5 µg/mL).
For the molecule `S=C(Nc1ccccc1)N1CCN(C2c3ccccc3-c3ccccc32)CC1`, the inhibition is 32% in assay [1] and 57% in assay [2]. Besides, in [3] (setting [15]), the minimal inhibitory concentration (MIC) is greater than 25.9 µM.
The matching figures for `CCCCNC(=O)N1CCN(C2c3ccccc3-c3ccccc32)CC1`: 42%, 68% and 14.3 µM (≈ 5 µg/mL).
Regarding `CCCCCCCCNC(=O)N1CCN(C2c3ccccc3-c3ccccc32)CC1`, the inhibition in assay [2] turned out to be 34%. For the same molecule, the MIC in assay [3] (setting [15]) was greater than 24.7 µM.
`O=C(Nc1ccc([N+](=O)[O-])cc1)N1CCN(C2c3ccccc3-c3ccccc32)CC1`: in assay [2], the inhibition came to 33%. Besides, in assay [3] (setting [15]), the MIC worked out at 12.1 µM (≈ 5.02 µg/mL).
In the case of `O=C(c1ccccc1)N1CCC(C2c3ccccc3-c3ccccc32)CC1`, the values for the inhibition in assay [1] and in [2] were 88% and 93%, respectively. Moreover, in assay [3] (setting [15]), the MIC is 28.3 µM (≈ 10 µg/mL). Also, in [4], the negative logarithm of the IC50 (pIC50) is 6.03.
With `O=C1CN(C2c3ccccc3-c3ccccc32)CCN1C(=O)c1ccccc1`, the inhibition in [2] was 26%. Moreover, in assay [3] (setting [15]), the minimal inhibitory concentration (MIC) is greater than 27.1 µM.
The matching figures for `[O-][S+](c1ccccc1)N1CCN(C2c3ccccc3-c3ccccc32)CC1` (racemic): 14% and greater than 26.7 µM.
The matching figures for `CP(=O)(c1ccccc1)N1CCN(C2c3ccccc3-c3ccccc32)CC1` (racemic): 17% and greater than 24.7 µM.
For `COP(=O)(c1ccccc1)N1CCN(C2c3ccccc3-c3ccccc32)CC1` (racemic) the same measures were 17% and greater than 25.7 µM.
Consider `CCCCCCc1ccc2c(c1)C(N1CCN(C(=O)c3ccccc3)CC1)c1ccccc1-2` (racemic), for which the inhibition in assay [1] is 45%; in assay [2] it was 48%. Also, the minimum inhibitory concentration (MIC) in assay [3] (setting [15]) stood at 22.8 µM (≈ 10 µg/mL).
The matching figures for `CCCCCCCCc1ccc2c(c1)C(N1CCN(C(=O)c3ccccc3)CC1)c1ccccc1-2` (racemic): 27%, 54% and greater than 21.4 µM.
Regarding `CCCCCCc1ccc2c(c1)-c1ccccc1C2N1CCN(C(=O)c2ccccc2)CC1` (racemic), the inhibition in assay [1] was found to be 52%; in [2], 60%. The MIC in [3] (setting [15]) worked out at 22.8 µM (≈ 10 µg/mL). Moreover, the pIC50 in [4] is 6.00.
As for `COc1ccc2c(c1)-c1ccccc1C2N1CCN(C(=O)c2ccccc2)CC1` (racemic) [listing 1 of 2 here], the MIC in [3] (setting [15]) is 26 µM (≈ 10 µg/mL). The pIC50 in assay [4] was 5.57.
With `CCCOc1ccc2c(c1)-c1ccccc1C2N1CCN(C(=O)c2ccccc2)CC1` (racemic), the inhibition turned out to be 84% in assay [1] and 91% in assay [2]. In assay [3] (setting [15]), the MIC was 24.2 µM (≈ 9.98 µg/mL). Besides, the negative logarithm of the IC50 (pIC50) in assay [4] is 6.00.
For `CCCCCCOc1ccc2c(c1)-c1ccccc1C2N1CCN(C(=O)c2ccccc2)CC1` (racemic) [listing 1 of 2 here], the minimal inhibitory concentration (MIC) in assay [3] (setting [15]) was found to be 22 µM (≈ 10 µg/mL). Also, the pIC50 in [4] was 6.70.
On to `CCCOc1ccc2c(c1)C(N1CCN(C(=O)c3ccccc3)CC1)c1ccccc1-2` (racemic), for which the inhibition in [1] was determined as 83%; in assay [2], 88%. Moreover, in assay [3] (setting [15]), the MIC was greater than 24.2 µM. In addition, in assay [4], the pIC50 was 5.89.
The matching figures for `O=C(c1ccccc1)N1CCN(C2c3ccccc3-c3cc(OCc4ccccc4)ccc32)CC1` (racemic): 57%, 63%, greater than 21.7 µM and 6.00.
Turning to `CCCCCCOc1ccc2c(c1)-c1ccccc1C2C1CCN(C(=O)c2ccccc2)CC1` (racemic), the inhibition in assay [1] was found to be 71%; in [2] it was 64%. Further, the Ratio was 4 in assay [12] and 2 in assay [7]. Further, the minimum inhibitory concentration (MIC) stood at 88.2 µM (≈ 40 µg/mL) in assay [3] (setting [15]), 44.1 µM in assay [9] and 22.1 µM in assay [10]. For the same molecule, in assay [4], the negative logarithm of the IC50 (pIC50) was 5.98.
Consider `CCCCCCOc1ccc2c(c1)-c1ccccc1C2N1CCN(C(=O)c2ccccc2)CC1` (racemic) [listing 2 of 2 here], for which the inhibition in [1] worked out at 70%; in assay [2] it was 79%; in assay [13] it was 53%.
Consider `COc1ccc2c(c1)-c1ccccc1C2N1CCN(C(=O)c2ccccc2)CC1` (racemic) [listing 2 of 2 here], for which the inhibition is 74% in assay [1], 60% in [14] and 92% in assay [2].
Molecule `CCCCCCOc1ccc2c(c1)-c1ccccc1C2N1CCN(C(=O)c2ccccc2)CC1` (single isomer, unassigned) [listing 1 of 2 here] had a minimum inhibitory concentration (MIC) in assay [3] greater than 22 µM.
For `CCCCCCOc1ccc2c(c1)-c1ccccc1C2N1CCN(C(=O)c2ccccc2)CC1` (single isomer, unassigned) [listing 2 of 2 here], in assay [13], the inhibition turned out to be 0%.
Turning to `COc1ccc2c(c1)-c1ccccc1C2N1CCN(C(=O)c2ccccc2)CC1` (single isomer, unassigned; enantiomer 1) [listing 1 of 2 here], the minimum inhibitory concentration (MIC) in assay [3] is greater than 26 µM.
For `COc1ccc2c(c1)-c1ccccc1C2N1CCN(C(=O)c2ccccc2)CC1` (single isomer, unassigned; enantiomer 1) [listing 2 of 2 here], the inhibition in assay [14] came to 11%.
In the case of `CCCCCCOc1ccc2c(c1)-c1ccccc1C2N1CCN(C(=O)c2ccccc2)CC1` (single isomer, unassigned; enantiomer 2) [listing 1 of 2 here], the Ratio in assay [12] and in assay [6] was greater than 4 throughout. The MIC in assay [8] is less than 2.7 µM; in [3], 11 µM (≈ 5 µg/mL); in assay [9], 11 µM; in assay [10] it was less than 2.7 µM. Besides, the pIC50 in assay [4] was 6.99.
In the case of `CCCCCCOc1ccc2c(c1)-c1ccccc1C2N1CCN(C(=O)c2ccccc2)CC1` (single isomer, unassigned; enantiomer 2) [listing 2 of 2 here], the inhibition in [13] was 71%.
On to `COc1ccc2c(c1)-c1ccccc1C2N1CCN(C(=O)c2ccccc2)CC1` (stereo in doubt; 31b) [listing 1 of 2 here], for which the pIC50 in assay [4] is 5.68.
`COc1ccc2c(c1)-c1ccccc1C2N1CCN(C(=O)c2ccccc2)CC1` (stereo in doubt; 31b) [listing 2 of 2 here]: in [14], the inhibition turned out to be 68%.
On to `NNC(=O)c1ccncc1` [ISONIAZID], for which, in assay [3] (setting [15]), the minimal inhibitory concentration (MIC) was found to be 0.4 µM (≈ 0.0549 µg/mL).
